High-throughput results as filed in PubChem.
KCC2 mod = KCC2 cotransporter modulators, thallium flux, primary screen, cell-based, HEK293 KCC2, FluoZin-2 fluorescence, MLSMR; Solute carrier family 12 member 5 (Homo sapiens), Q9H2X9; KCC2 cells, thallium flux FluoZin-2 fluorescence; B-score of Tl+ flux slope (higher = more flux/activation; lower = inhibition) at 10 µM; 190,000 tested, 2.2% active; AID 1456, 2008;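 active = thallium flux slope and its plate-corrected score both differing from the plate sample mean at a set confidence after two filtering rounds, in either direction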;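 also: slope of fluorescence scaled to starting intensity during 10 to 20 s after thallium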
ABCB6 inh MLPCN = ABCB6 transporter inhibitors, primary screen, K562-ABCB6 cells, flow cytometry, MLPCN library | 360,000 tested, 0.19% active | ATP-binding cassette sub-family B member 6 (Homo sapiens), Q9NP58 | fluorescence ratio to DMSO, % at 10 µM | K562-ABCB6 porphyrin accumulation, 1 h; stronger effect = lower value;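 active = fluorescence ratio to DMSO below 75%, the collection mean minus 3 SD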;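 also: signal is porphyrin accumulated inside mitochondria; 100% equals median channel fluorescence of DMSO control wells; lower ratio means ABCB6 inhibition with less porphyrin fluorescence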
Target sequence (Q9NP58 whole entry, looked up): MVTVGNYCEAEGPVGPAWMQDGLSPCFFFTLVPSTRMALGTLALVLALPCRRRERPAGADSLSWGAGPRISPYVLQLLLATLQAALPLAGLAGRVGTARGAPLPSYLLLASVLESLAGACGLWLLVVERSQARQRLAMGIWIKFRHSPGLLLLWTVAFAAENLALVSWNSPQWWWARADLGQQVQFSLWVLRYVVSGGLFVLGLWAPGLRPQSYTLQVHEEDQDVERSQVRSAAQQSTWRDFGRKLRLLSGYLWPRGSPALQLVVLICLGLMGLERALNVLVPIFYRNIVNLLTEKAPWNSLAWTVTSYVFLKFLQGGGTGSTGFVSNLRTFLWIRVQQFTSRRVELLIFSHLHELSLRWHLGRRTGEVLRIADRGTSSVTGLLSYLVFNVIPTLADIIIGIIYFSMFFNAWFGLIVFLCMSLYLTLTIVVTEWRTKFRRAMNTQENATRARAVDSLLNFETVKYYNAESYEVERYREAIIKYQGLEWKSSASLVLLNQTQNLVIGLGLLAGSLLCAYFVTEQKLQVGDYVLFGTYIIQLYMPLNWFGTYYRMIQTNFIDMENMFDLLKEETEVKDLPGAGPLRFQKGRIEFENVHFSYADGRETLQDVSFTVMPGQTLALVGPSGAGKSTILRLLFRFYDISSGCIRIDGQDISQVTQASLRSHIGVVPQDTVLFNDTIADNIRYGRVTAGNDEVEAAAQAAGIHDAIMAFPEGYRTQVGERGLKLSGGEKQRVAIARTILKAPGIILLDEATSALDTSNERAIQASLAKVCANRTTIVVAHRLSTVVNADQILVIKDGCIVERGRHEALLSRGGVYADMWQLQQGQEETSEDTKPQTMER
p-CIP stab down = p/CIP-EGFP fusion destabilizers, primary screen, fluorescence, F442A cells. Q05BA5. 16 h. decrease of EGFP signal, % at 10 µM. 290,000 tested, 0.01% active. AID 1984, 2009;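 active = EGFP signal decrease of at least 30% at 10 µM or well 3 SD below plate mean, unless failing retest; inactive = the rest, including hits failing retest or dose response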
V-ATPase pHluor = regulators of yeast V-ATPase proton pumping, primary screen, pHLuorin cytosolic pH fluorescence; 350,000 tested, 0.37% active; AID 504577, 2011; S. cerevisiae; response, % at 10 µM; in the data active = response mostly above about 7.3%, no sharp cut-off; inactive = mostly below about 5.4%; also: actives read high
Dynein transport = inhibitors of GR-EGFP nuclear translocation, primary screen, dynein cargo transport inhibitor project, imaging, high-content, 3617.4 mouse cells; test concentration mostly 20 µM; stimulated with dexamethasone, 1 µM; stronger effect = lower value; z-score, hits read low; 220,000 tested, 0.47% active;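 active = plate z-score of nuclear minus cytoplasmic receptor signal below a set negative limit, without overly bright fluorescence or cell loss, cut at about -3.5 in these data, passing the limit was not always enough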;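 also: z-score of nuclear minus cytoplasmic ring GR-EGFP intensity difference per well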
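Also added – dexamethasone, 1.0 µM final · Buffer or medium – tet-free, stripped-serum medium · Schedule – induction 48 h, compound 1 h, agonist 30 min · Detection – formaldehyde fixation, Hoechst nuclear stain, 10x automated fluorescence imaging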
ABCB6 blocker 1 = ABCB6 transporter inhibitors, confirmation, K562-ABCB6 cells, flow cytometry, cherry pick 1; shares compounds with ABCB6 inh MLPCN; K562-ABCB6 porphyrin accumulation, 1 h; stronger effect = lower value; ratio response (% of DMSO), % at 10 µM; 700 tested, under 10 active;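 active = repeat-averaged ratio response below 75% of DMSO, the collection mean minus 3 SD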;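 also: median porphyrin fluorescence at 575 nm with 488 nm excitation from mitochondria; lower ratio means less porphyrin signal so ABCB6 inhibition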
Numbers without * were called inactive; / = no result given. The sample as a whole holds a higher share of hits than the screen did.

SMILES	KCC2 mod	ABCB6 inh MLPCN	p-CIP stab down	V-ATPase pHluor	Dynein transport	ABCB6 blocker 1
CCOC(=O)N1CCN(C(=O)CSc2nc(=O)n3ccccc3n2)CC1	/	98.0	/	-1.8	/	/
CC1(OC(=O)CCc2ccccc2)C(=O)C=C2C=C(c3ccc(C#N)cc3)N(Cc3ccccc3)C=C2C1=O (stereo not given)	-0.611	97.0	-6.2	-0.3	-0.0231	/
CC12CCC(=O)C=C1CCC1C2C(O)CC2(C)C1CCC2(O)C(=O)COC(=O)CCC1CCCC1 (stereo not given)	/	100.0	/	/	/	/
COc1cccc(C2CC(c3cccs3)=NN2C(=O)CSc2nc3ccccc3o2)c1OC (stereo not given)	0.0151	70.0*	-5.5	0.6	-0.164	97.0
CCOc1ccc(C(=O)NCC(=O)NNC(=O)c2ccco2)cc1OCC	/	103.0	/	1.6	/	/
CCN(CC)c1ccc2c(C)c(Cl)c(=O)oc2c1	1.11	94.0	-1.6	-0.7	-0.581	/
CC(C)(C)C(=O)Nc1cc(NC(=O)C(C)(C)C)cc(C(=O)Nc2cc(C(=O)O)cc(C(=O)O)c2)c1	0.37	97.0	-5.7	2.0	-0.532	/
CCN(CC)CCNC(=O)c1ccc(NC(=O)c2cccc(S(=O)(=O)Nc3ccc(C)cc3)c2)cc1	-1.18	93.0	-1.4	2.0	2.02	/
c1csc(CNc2ccn3nc(-c4ccc(OCCN5CCOCC5)cc4)cc3n2)c1	/	106.0	/	/	/	/
COc1ccc(C=C2SC(=S)NC2=O)cc1	/	101.0	/	0.1	/	/
CSc1ccc(CN2C(=O)C(F)(F)Oc3c(C(C)=O)cccc32)cc1	/	74.0*	/	/	/	101.0
COc1cccc(N2CCN(C(=O)CC(C)(C)CC3=NS(=O)(=O)c4ccccc4N3)CC2)c1	/	14.0*	-27.1	2.3	/	100.0
CCOC(=O)[C@]12CCCC=C1N(Cc1ccc3c(c1)OCO3)C(=O)[C@H](CC(=O)NCCCN1CCCC1=O)C2	/	92.0	/	/	/	/
Cc1cc(C(=O)OCC(=O)Nc2cccc(S(=O)(=O)N(C)C)c2)c(C)o1	-1.37	100.0	-4.5	0.9	-0.191	/
O=c1cc(-c2ccccc2)oc2c1CCCC2	/	96.0	/	/	/	/
COc1ccc(NC(=O)C2Cc3c(-c4cccc(NC(C)=O)c4)ccnc3O2)cc1 (stereo not given)	/	102.0	/	/	/	103.0
COC(=O)C1=CNC=C(C(=O)OC)C1c1cccc2ccccc12	/	71.0*	-11.8	-0.1	/	105.0
CCSc1nc2sc3c(c2c(=O)n1CC)CCC3	/	99.0	-3.0	6.0	/	/
CCN1CCN(C(C(=O)NC2CCCCC2)c2ccnc3ccccc23)CC1 (stereo not given)	/	95.0	/	/	/	/
CCCC1=NN(C(=O)Cc2ccc(OC)cc2)C(O)(C(F)(F)F)C1 (stereo not given)	0.879	105.0	-9.7	-0.5	0.63	/
COc1cc2c(cc1OC)CN(CC(=O)Nc1cccc(C(F)(F)F)c1)CC2	/	91.0	6.2	1.9	/	/
CN1CCN(C2=C(Cl)C(=O)c3ccccc3C2=O)CC1	/	110.0	/	3.3	/	/
O=C(NCc1cccs1)c1nc2c(nnn2Cc2ccccc2Cl)c(=O)[nH]1	-2.72*	70.0*	10.8	0.7	1.11	97.0
NC(=NCc1ccccc1)NN=Cc1ccnc2ccccc12	/	96.0	/	/	/	/
CCCCCN(C(=O)CCC(=O)OCc1cc(C)ccc1C)c1c(N)n(CCCC)c(=O)[nH]c1=O	/	99.0	/	3.7	/	100.0
CC(C)C[C@H](NC(=O)Nc1ccccc1F)C(=O)O	-0.031	45.0*	-6.6	-0.6	-0.277	98.0
O=C(NNc1c(Cl)cncc1Cl)c1sccc1Cl	0.147	93.0	4.1	1.0	0.171	/
